An excerpt weighted towards active compounds, which were near 3.1% of everything screened.
PP1 counter – counter-screen for PP5 inhibitors: inhibitors of human PP1-alpha; P62136; purified PP1alpha, OMFP fluorescence; inhibition, % at 6.7 µM; 320,000 compounds, 0.9% hits;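 active = inhibition above the mean inhibition of all tested compounds plus 3 SD, computed separately for each screening campaign, cut at about 15% in these data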
Target sequence (P62136 whole entry, looked up): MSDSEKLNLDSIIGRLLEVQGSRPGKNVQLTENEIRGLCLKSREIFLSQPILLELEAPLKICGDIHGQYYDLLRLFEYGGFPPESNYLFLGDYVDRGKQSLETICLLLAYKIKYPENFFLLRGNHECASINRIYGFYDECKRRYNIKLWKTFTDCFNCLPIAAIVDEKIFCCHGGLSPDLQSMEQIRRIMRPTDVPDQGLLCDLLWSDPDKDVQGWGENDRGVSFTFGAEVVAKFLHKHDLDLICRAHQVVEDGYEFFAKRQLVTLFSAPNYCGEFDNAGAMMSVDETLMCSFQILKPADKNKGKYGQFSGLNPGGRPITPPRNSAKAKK
NadD block – blocks S. aureus nicotinate mononucleotide adenylyltransferase | purified NadD enzyme, colorimetric absorbance read-out | 360,000 compounds, 0.78% hits | inhibition, % at 20 µM | AID 602399; in the data active = inhibition above about 26%
HCV core dimer – blocks dimerization of HCV core protein; TR-FRET GST/Flag-core106 dimerization, 1536-well; inhibition, % at 5 µM; 300,000 compounds, 0.33% hits;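 active = inhibition above the mean of all tested compounds plus 3 SD, set per screening campaign, cut at about 45% in these data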
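System – GST-tagged and Flag-tagged HCV core protein residues 1-106 · Repeats – one well for each compound · Technique – TR-FRET 671 and 617 nm emission · Doses – one concentration, 5 µM, in 0.5% DMSO · Times – 4 h, 22.5 °C incubation · Also added – Eu donor and XL665 acceptor anti-tag antibodies · Measure – percent inhibition of core106 dimerization signal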
Myeloid diff 2 – promotes myeloid progenitor differentiation; ER-HoxA9 myeloid progenitors, lysozyme-GFP differentiation, flow cytometry; calls only at 10 µM; 360,000 compounds, 1% hits;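 active = normalized GFP-positive differentiation at or above the plate's own cutoff, the solvent-only control mean plus 3 SD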;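 also: cells exposed to compound for four days before flow analysis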
PP5 primary – inhibitors of human protein phosphatase 5 (PP5). inhibition, % at 6.7 µM. P53041. purified PP5c, OMFP substrate fluorescence. 320,000 compounds, 0.18% hits;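 active = inhibition above the campaign's mean inhibition across all tested compounds plus 3 SD, cut at about 9.5% in these data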
CTSL1 counter – cathepsin L1 inhibition, PFM18AAP counter-screen. recombinant F. hepatica cathepsin L1, Z-Leu-Arg-MCA fluorescence. inhibition, % at 5.96 µM. 300,000 compounds, 0.49% hits;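 active = inhibition above the mean of all tested compounds plus 3 SD, set per screening campaign, cut at about 17% in these data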
Hits are given with their value; – = inactive; ? = inconclusive; · = no result given; + = active, no number; ! = a repeat was not active.

SMILES	PP1 counter	NadD block	HCV core dimer	Myeloid diff 2	PP5 primary	CTSL1 counter
Cc1cc(=O)oc2cc(OCc3ccc(C(=O)OCC(=O)NC4CCS(=O)(=O)C4)cc3)ccc12 (stereo not given)	–	–	–	–	–	–
O=C(Nn1cnnc1)c1ccc(Cl)cc1	–	–	–	–	9.6	–
CCCCc1nc2sc3c(SCC(=O)NCc4ccco4)ncnc3c2c2c1CCC2	–	–	105	–	–	–
CC(=O)c1coc2ccc(OCC(=O)O)cc12	–	–	–	+	–	–
COc1ccccc1OCCNC(=O)CCNS(=O)(=O)c1ccc(C)cc1	·	–	·	–	·	·
COc1ccc(OC)c(Nc2cc3ccccc3c(=O)[nH]2)c1	–	–	–	–	–	69.8
COc1ccc(C)cc1NC(=O)C(OC(=O)CNC(=O)c1ccc(Br)cc1)c1ccccc1 (stereo not given)	–	–	–	–	–	18
CC(C)c1ccc(NC2CCCN(C(=O)CCN3CCCC3=O)C2)cc1 (stereo not given)	–	–	–	+	–	–
O=C(CNC(=O)c1ccccc1)OC(C(=O)c1ccccc1)c1ccccc1 (stereo not given)	–	–	–	–	–	18
COc1ccccc1/C=N/NC(=O)C1=NNC(c2ccccc2)(c2ccccc2)C1	–	·	54	·	–	–
Cc1ccc([C@H]2C(C(=O)O)=C[C@@H](CC3CCCC3)N2S(=O)(=O)c2ccc(C)cc2)cc1	·	–	·	–	·	·
CC(=O)N1CCc2cc(Br)cc(S(=O)(=O)CCC(=O)N3CCN(c4ccccn4)CC3)c21	–	–	–	–	–	21.0
O=C(O)c1cc([N+](=O)[O-])ccc1Nc1ccccc1	–	–	–	?	–	–
Cc1ccc(Cc2c(-c3cccc(Br)c3)nc3cc(C)c(Br)c(C)n23)cc1	·	–	·	–	·	·
CC(C)C[C@@H](CN1CCCC1CN1C(=S)NC[C@@H]1Cc1ccc(O)cc1)N1C[C@H](Cc2ccccc2)N(CC2CCCCCC2)C1=S (stereo not given in full)	·	–	·	–	·	·
Cc1ccc(S(=O)(=O)NCCC(=O)Nc2ncccc2O)cc1C	–	–	–	–	–	–
CCCNC(C)(C)COC(=O)c1ccccc1	–	–	–	–	–	–
Cc1cc(C(=O)COC(=O)c2ccc(O)cc2)c(C)n1CCc1ccc(F)cc1	–	–	–	–	–	–
COc1cccc(NC(=O)C2(C)CCN2Cc2ccc(SC)cc2)c1 (stereo not given)	·	–	·	–	·	·
CCn1cc(CN2CCCC(C(=O)Nc3cccc(-c4cc5ccccc5[nH]4)c3)C2)cn1 (stereo not given)	–	–	–	–	–	–
COc1ccc(-c2cc([C@H]3[C@@H]4C=CCC[C@@]4(C)C(=O)N3Cc3ccccc3)ccc2F)cc1OC	–	–	–	–	–	–
CCOCCCN(C)C1CCN(C(=O)c2oc3ccccc3c2NC(=O)c2ccc(F)cc2)CC1	–	–	–	–	–	–
CCOC(=O)Cc1cc(=O)n2[nH]c(C)c(-c3ccccc3)c2n1	15	–	–	–	–	–
N#CCC(=O)Nc1ccc(C(=O)OCC(=O)C23CC4CC(CC(C4)C2)C3)cc1	–	–	–	+	–	–
COc1ccc(C(=O)C(OC(=O)c2ccc(C)c(NC(C)=O)c2)c2ccccc2)cc1 (stereo not given)	–	–	–	+	–	–
SMILES	PP1 counter	NadD block	HCV core dimer	Myeloid diff 2	PP5 primary	CTSL1 counter
Cc1nn(-c2ccccc2)c(C)c1/C=N/NC(=O)CSc1nnc(SCc2ccc(Cl)cc2)s1	17	–	–	–	–	–
CN(C)S(=O)(=O)c1ccc2c(c1)/C(=C/c1cc3c([nH]1)CCCC3)C(=O)N2	–	–	–	+	–	–
Cc1nn(-c2ccccc2)c2c1C(c1ccc(Cl)cc1)N(c1ccccc1)C(=O)N2 (stereo not given)	–	–	–	–	–	–
O=c1[nH]c(=O)n(-c2cc(Br)c(O)c(Br)c2)cc1Br	–	–	–	–	–	33
CCOc1ccc(Nc2nc(-c3sc(N)nc3C)cs2)cc1	–	–	–	–	–	–
CCN(CC(=O)Nc1ccccc1C(F)(F)F)C(=O)c1ccc(N2CCCC2=O)cc1	–	–	·	–	–	·
Clc1ccc(-c2nc3ccccn3c2CN2CCOCC2)cc1	–	–	–	+	–	–
COc1ccc(-n2ccnc(SCC(=O)NC3CCCC3)c2=O)cc1OC	–	–	–	–	–	–
O=c1c(/C=C(\O)c2ccc(F)cc2)nc2ccccc2n1-c1ccccc1	–	–	–	+	–	–
CCc1ccc(OCC(=O)N/N=C\c2ccco2)c([N+](=O)[O-])c1	–	–	53.9	–	–	–
O=C(Cn1cc(C(=O)COc2ccccc2)c2ccccc21)NCc1ccco1	17	–	–	·	–	–
COc1cccc(CNC(=O)COC(=O)/C=C/c2ccc(SC)cc2)c1	·	–	·	–	·	·
COC(=O)CCCC1=CC2=CC(=O)C(C)(O)C(=O)C2=CO1 (stereo not given)	–	·	–	·	–	–
Cc1ccc(OCC(=O)Nc2sc3c(c2C#N)CC(C)(C)NC3(C)C)cc1	–	–	–	–	–	–
Cc1ccc(/C=C2\SC(=S)N(/N=C/c3cc([N+](=O)[O-])ccc3O)C2=O)o1	–	36.8	–	–	–	–
COc1ccc(-c2cn3cc(C(F)(F)F)cc(Cl)c3n2)cc1	–	–	–	+	–	–
C#CCOCCOCCOCCNc1nc(N2CCN(C(=O)[C@H](CCCN=C(N)N)n3cc(C(N)[C@@H](C)CC)nn3)CC2)nc(N2CCN(C(=O)[C@H](CCC(=O)O)n3cc([C@@H](N)CC(N)=O)nn3)CC2)n1 (stereo not given in full)	·	–	·	+	·	·
O=C(Cc1cccc2ccccc12)NC(NC(=S)Nc1ccccc1Cl)C(Cl)(Cl)Cl (stereo not given)	16	–	–	–	–	–
O=C(Nn1cnnc1)c1ccc(F)cc1	–	–	–	–	–	–
COc1ccc(/C=C2\CN(Cc3ccccc3)C/C(=C\c3ccc(OC)cc3OC)C2=O)c(OC)c1	16	29	49	–	–	–
Cc1cccc(CN2[C@H](CO)C=CS2(=O)=O)c1	·	–	·	–	·	·
CCc1ccc(-c2cc(C(F)(F)F)n3nc(C(=O)Nc4c(C)nn(Cc5ccccc5C)c4C)cc3n2)s1	–	–	–	+	–	–
CCCCOc1nc(N2CCOCC2)nc(C)c1[N+](=O)[O-]	–	–	–	–	–	18.1
CC1(C)C(=O)Nc2ccccc2N1C(=O)COc1ccc(S(=O)(=O)N2CCOCC2)cc1Cl	–	–	65	–	–	–
O=C(CN1C(=O)NC2(CCCC2)C1=O)Nc1ccccc1N1CCCC1	–	–	–	–	–	–
O=C(c1ccco1)N(CCC(c1ccccc1)c1ccco1)Cc1ccco1 (stereo not given)	16.9	45.5	52.1	–	–	25.8
O=C(NC1CCCCCC1)C1c2ccccc2C(=O)N1Cc1cccs1 (stereo not given)	–	–	–	–	–	–
C[C@H](O)[C@@H]1C(=O)N2CCc3ccc(-c4ccccc4)cc3[C@@H]2C[C@@H]1N(C)C(=O)c1ccco1	·	–	·	–	·	·

Screening results as filed in PubChem BioAssay.
